The values that follow come from ChEMBL document CHEMBL2424525, “Synthesis of 3'-azido-2',3'-dideoxy-5-fluorouridine phosphoramidates and evaluation of their anticancer activity” (Eur J Med Chem, 2013).

Holding throughout (type): functional, cell-based
In one assay the test system is MCF7. Briefly: Cytotoxicity against human MCF7 cells after 72 hrs by SRB assay. The following applies: MCF7, 72 h. Summed up:
(§1)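 SRB assay. HeLa and KB cells were grown in RPMI 1640 and MCF-7 cells in DMEM. Cells were fixed with 50% trichloroacetic acid for 1 h at 4 °C, then washed with distilled water. Unbound dye was removed with 1% acetic acid and plates were air dried overnight. OD read at 490 nm. Survival was taken as % absorbance of untreated control. Cytarabine served as internal standard. Three independent experiments.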

In the next assay the test system is KB. Briefly: Cytotoxicity against human KB cells after 72 hrs by SRB assay. Summed up:
as §1

A further assay relates to HeLa. Briefly: Cytotoxicity against human HeLa cells after 72 hrs by SRB assay. Summed up: as §1

Each structure is given as a SMILES string.

As for `O=c1[nH]cc(F)c(=O)[nH]1` [FLUOROURACIL], the concentration for half-maximal inhibition (IC50) in the assay with MCF7 was determined as 6.53 µM; in the assay on KB, 4.84 µM; with HeLa it was 6.23 µM.

Regarding `COC(=O)[C@H](C)NP(=O)(OC[C@H]1O[C@@H](n2cc(F)c(=O)[nH]c2=O)C[C@@H]1N=[N+]=[N-])Oc1ccc(Cl)cc1` (stereo not given in full), the results for the concentration for half-maximal inhibition (IC50) in the assay on MCF7, in the assay with KB and in the assay with HeLa were 38.4 µM, above 100 µM and 38.4 µM, respectively.

On to `CNP(=O)(OC[C@H]1O[C@@H](n2cc(F)c(=O)[nH]c2=O)C[C@@H]1N=[N+]=[N-])Oc1ccc(Cl)cc1` (stereo not given in full), for which the 50% inhibitory concentration (IC50) in the assay on MCF7 is 4.42 µM; in the assay with KB it was 8.64 µM; in the assay with HeLa, 8.43 µM.

In the case of `O=c1[nH]c(=O)n([C@H]2C[C@H](O)[C@@H](CO)O2)cc1F` [FLOXURIDINE], the 50% inhibitory concentration (IC50) with MCF7 worked out at 12.2 µM; with KB, 8.69 µM; in the assay on HeLa, 6.5 µM.

With `[N-]=[N+]=N[C@H]1C[C@H](n2cc(F)c(=O)[nH]c2=O)O[C@@H]1CO`, the 50% inhibitory concentration (IC50) in the assay with MCF7 was 10.3 µM; with KB, 8.11 µM; with HeLa, 11.1 µM.

`C#CCNP(=O)(OC[C@H]1O[C@@H](n2cc(F)c(=O)[nH]c2=O)C[C@@H]1N=[N+]=[N-])Oc1ccc(Cl)cc1` (stereo not given in full): the IC50 with MCF7 came out at 5.41 µM; in the assay on KB, 3.81 µM; with HeLa, 4.21 µM.

For `CCNP(=O)(OC[C@H]1O[C@@H](n2cc(F)c(=O)[nH]c2=O)C[C@@H]1N=[N+]=[N-])Oc1ccc(Cl)cc1` (stereo not given in full), the figures for the IC50 in the assay on MCF7, in the assay on KB and with HeLa were 1.88 µM, 1.64 µM and 1.64 µM, respectively.

For the molecule `[N-]=[N+]=NCCCCNP(=O)(OC[C@H]1O[C@@H](n2cc(F)c(=O)[nH]c2=O)C[C@@H]1N=[N+]=[N-])Oc1ccc(Cl)cc1` (stereo not given in full), the IC50 in the assay on MCF7 worked out at 22.4 µM; with KB, 46.6 µM; in the assay with HeLa, 35.5 µM.

With `Nc1ccn([C@@H]2O[C@H](CO)[C@@H](O)[C@@H]2O)c(=O)n1` [CYTARABINE], the IC50 with HeLa is 3.54 µM.

Regarding `CCCCNP(=O)(OC[C@H]1O[C@@H](n2cc(F)c(=O)[nH]c2=O)C[C@@H]1N=[N+]=[N-])Oc1ccc(Cl)cc1` (stereo not given in full), the values for the IC50 with MCF7, with KB and with HeLa were 41.8 µM, 38.7 µM and 32.9 µM, respectively.

Regarding `[N-]=[N+]=N[C@H]1C[C@H](n2cc(F)c(=O)[nH]c2=O)O[C@@H]1COP(=O)(NCC(F)(F)F)Oc1ccc(Cl)cc1` (stereo not given in full), the 50% inhibitory concentration (IC50) in the assay on MCF7 turned out to be 23.9 µM; in the assay with KB, 40.5 µM; in the assay with HeLa it was 43.9 µM.

Turning to `[N-]=[N+]=NCCCNP(=O)(OC[C@H]1O[C@@H](n2cc(F)c(=O)[nH]c2=O)C[C@@H]1N=[N+]=[N-])Oc1ccc(Cl)cc1` (stereo not given in full), the results for the IC50 in the assay with MCF7, in the assay with KB and in the assay on HeLa were 33.1 µM, 99.3 µM and 96.2 µM, respectively.

Take `C=CCNP(=O)(OC[C@H]1O[C@@H](n2cc(F)c(=O)[nH]c2=O)C[C@@H]1N=[N+]=[N-])Oc1ccc(Cl)cc1` (stereo not given in full): the half-inhibitory concentration (IC50) amounted to 10.4 µM in the assay on MCF7, 8.59 µM in the assay with KB and 9.98 µM in the assay on HeLa.

Regarding `CCCNP(=O)(OC[C@H]1O[C@@H](n2cc(F)c(=O)[nH]c2=O)C[C@@H]1N=[N+]=[N-])Oc1ccc(Cl)cc1` (stereo not given in full), the half-maximal inhibitory concentration (IC50) in the assay with MCF7 worked out at 27.2 µM; in the assay on KB, 26.9 µM; in the assay with HeLa, 25.9 µM.
